This passage reports IC50 and Ki results from ChEMBL document CHEMBL1125429, “Intriguing structure-activity relations underlie the potent inhibition of HIV protease by norstatine-based peptides” (J Med Chem, 1992).

For assay [1], the target named is T1, Human immunodeficiency virus type 1 protease (Human immunodeficiency virus 1, UniProt Q72874). The assay is described as follows: Inhibitory activity of the Compound was tested against HIV protease enzyme. A digest of the protocol:
(§1)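 HIV-1 protease from the BRU strain was expressed in a microbial host. Activity was followed as hydrolysis of the octapeptide substrate VSQN-β-naphthylalanine-PIV, using a modified version of Heimbach's method.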

For assay [2], the target named is T1, Human immunodeficiency virus type 1 protease. As to the kind of experiment: Binding affinity against HIV protease enzyme.(by Dixon analysis). A digest of the protocol: as §1
Assay [3] shares this target. As to the kind of experiment: Inhibitory activity of the Compound was tested against HIV protease enzyme.(value reported by Roche group).
Assay [4] has the same target. As to the kind of experiment: Binding affinity against HIV Protease enzyme.(by Dixon analysis). A digest of the protocol:
as §1

Assay [5] shares this target. The assay is described as follows: Inhibitory activity of the Compound was tested against HIV protease enzyme.(value reported by Rich etal).
For assay [6] the target is unchanged. As to the kind of experiment: (§2) Inhibitory activity of the Compound was tested against HIV protease enzyme. A digest of the protocol:
(§3)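 HIV-1 protease (BRU strain), microbially expressed; activity followed as hydrolysis of the octapeptide substrate VSQN-β-naphthylalanine-PIV, using a modified literature method.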

The target is the same in assay [7]. Described as §2. A digest of the protocol: as §3
The source holds these as a separate data set.

A value given as a limit tells only on which side of the number the result lay.

The term IC50 denotes the concentration at which inhibition is half-maximal. Usually Ki stands for the dissociation constant of the complex between target and ligand, obtained from inhibition or displacement. A lower Ki goes with a stronger hold on the target.

For `CC(C)(C)NC(=O)[C@@H]1CCCN1C(=O)[C@H](O)[C@H](Cc1ccccc1)NC(=O)[C@H](CC(N)=O)NC(=O)OCc1ccccc1`, the midpoint of inhibition in assay [1], the IC50, lay at 3100 nM. The compound `CC(C)(C)NC(=O)[C@@H]1CCCN1C(=O)C(=O)[C@H](Cc1ccccc1)NC(=O)OCc1ccccc1` yielded an IC50 in assay [1] of 600 nM. On to `CC(C)(C)NC(=O)[C@@H]1CCCN1C(=O)[C@@H](O)[C@H](Cc1ccccc1)NC(=O)[C@H](CC(N)=O)NC(=O)c1ccc2ccccc2n1`, for which the affinity in assay [2], expressed as Ki, was 0.9 nM. Also, in assay [1], the IC50 is 1.1 nM.

In turn, `CC(C)(C)NC(=O)[C@@H]1CCCCN1C(=O)[C@@H](O)[C@H](Cc1ccccc1)NC(=O)[C@H](CC(N)=O)NC(=O)OCc1ccccc1` gave an IC50 in assay [1] of 26 nM. In assay [3], `CC(C)(C)NC(=O)[C@@H]1CC2CCCCC2CN1C[C@@H](O)[C@H](Cc1ccccc1)NC(=O)[C@H](CC(N)=O)NC(=O)OCc1ccccc1` (stereo not given in full) gave an IC50 of less than 2.7 nM. With `CC[C@H](C)[C@H](NC(=O)[C@@H]1CCCN1C(=O)[C@H](O)[C@H](Cc1ccccc1)NC(=O)[C@H](CC(N)=O)NC(=O)OCc1ccccc1)C(=O)N[C@H](C(=O)OC)C(C)C`, it took 25 nM to reach half-maximal inhibition in assay [1] (IC50). Still for that read-out and setting: in the case of `CC[C@H](C)[C@H](NC(=O)[C@@H]1CCCN1C(=O)[C@@H](O)[C@H](Cc1ccccc1)NC(=O)[C@@H](CC(N)=O)NC(=O)OCc1ccccc1)C(=O)N[C@H](C(=O)OC)C(C)C` it was 3.1 nM. The compound `CC(C)[C@H](NC(=O)OCc1ccccc1)C(=O)N[C@@H](Cc1ccccc1)[C@H](O)C(=O)N1CCC[C@H]1C(=O)NC(C)(C)C` showed an IC50 in assay [1] of 4.3 nM. In turn, `CC(C)(C)NC(=O)[C@@H]1CCCN1C(=O)[C@@H](O)[C@H](Cc1ccccc1)NC(=O)[C@H](CC(N)=O)NC(=O)COc1cccc2ccccc12` registered a Ki in assay [4] of 0.4 nM. Moreover, 0.58 nM corresponded to half-maximal inhibition in assay [1] (IC50).

In the case of `CC(C)(C)OC(=O)[C@@H]1CCCN1C[C@@H](O)[C@H](Cc1ccccc1)NC(=O)OCc1ccccc1`, it took 6500 nM to reach half-maximal inhibition in assay [3] (IC50). For the compound `CC(C)(C)NC(=O)[C@@H]1C[C@@H]2CCCC[C@@H]2CN1C(=O)[C@@H](O)[C@H](Cc1ccccc1)NC(=O)[C@H](CC(N)=O)NC(=O)OCc1ccccc1`, the IC50 in assay [1] came out at 84 nM. On the same count and under the same terms, in the case of `CC(C)(C)NC(=O)[C@@H]1C[C@@H]2CCCC[C@@H]2CN1C(=O)[C@@H](O)[C@H](Cc1ccccc1)NC(=O)[C@H](CC(N)=O)NC(=O)c1ccc2ccccc2n1` it was 27 nM.

In assay [3], `CC(C)(C)NC(=O)[C@@H]1CCCCN1C[C@@H](O)[C@H](Cc1ccccc1)NC(=O)[C@H](CC(N)=O)NC(=O)OCc1ccccc1` came in with an IC50 of 18 nM. For the compound `CC(C)[C@H](NC(=O)COc1cccc2ccccc12)C(=O)N[C@@H](Cc1ccccc1)[C@H](O)C(=O)N1CCC[C@H]1C(=O)NC(C)(C)C`, in assay [1], inhibition was half-maximal at 1.9 nM (IC50). For `CC(C)(C)OC(=O)[C@@H]1CCCN1C[C@H](O)[C@H](Cc1ccccc1)NC(=O)[C@H](CC(N)=O)NC(=O)OCc1ccccc1`, the IC50 in assay [5] came to 450 nM; in assay [6] it was 130 nM; in assay [7], 180 nM. `CC(C)(C)NC(=O)[C@@H]1CCCN1C[C@@H](O)[C@H](Cc1ccccc1)NC(=O)[C@H](CC(N)=O)NC(=O)OCc1ccccc1`: the IC50 in assay [3] is 210 nM. For `CC(C)(C)NC(=O)[C@@H]1CCCN1C(=O)[C@@H](O)[C@H](Cc1ccccc1)NC(=O)[C@H](CC(N)=O)NC(=O)COc1ccc2ccccc2c1`, half-maximal inhibition in assay [1] (IC50) was put at 1.3 nM. Compound `CC(C)(C)NC(=O)[C@@H]1CCCN1C(=O)[C@@H](O)[C@H](Cc1ccccc1)NC(=O)[C@H](CC(N)=O)NC(=O)OCc1ccccc1` returned a Ki in assay [4] of 4 nM. The IC50 in assay [1] came to 7.4 nM.

The compound `CC(C)(C)NC(=O)[C@@H]1CCCN1C(=O)[C@@H](O)[C@H](Cc1ccccc1)NC(=O)OCc1ccccc1` returned an IC50 in assay [1] of 460 nM.

Compound `CC(C)(C)NC(=O)[C@@H]1CCCN1C(=O)C(=O)[C@H](Cc1ccccc1)NC(=O)[C@H](CC(N)=O)NC(=O)OCc1ccccc1` displayed an IC50 in assay [1] of 20 nM.
